Data reported in ChEMBL document CHEMBL4699666, “Cyclic Peptidyl Inhibitors against CAL/CFTR Interaction for Treatment of Cystic Fibrosis” (J Med Chem, 2020).
Non-standard residues stand in square brackets, D forms with d. Residues, ends and D or L forms follow the SMILES beside them. 1Nal = N[C@@H](Cc1cccc2ccccc12)C(=O)O; 2Nal = N[C@@H](Cc1ccc2ccccc2c1)C(=O)O; Bta = N[C@@H](Cc1csc2ccccc12)C(=O)O; Pen = CC(C)(S)[C@H](N)C(=O)O; Tle = CC(C)(C)[C@H](N)C(=O)O

Tested on: not listed separately
Assay: Drug uptake in human HeLa cells at 5 uM incubated for 2 hrs by flow cytometry relative to CPP9
Type: ADME, cell-based
Summary of the method: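 Naphthofluorescein-labelled cyclic peptides (5 μM final, 0.5% DMSO, in DMEM with 10% FBS) were applied to HeLa cells, seeded the day before at 15 × 10^4 per well, for 2 h at 37 °C. Cells were washed with cold DPBS, trypsinized and analysed by flow cytometry. Mean fluorescence was expressed as % of CPP9; n = 3.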

SMILES	Drug uptake
CC(=O)N[C@@H](CS)C(=O)N[C@H](CCCNC(=N)N)C(=O)N[C@@H](CCCNC(=N)N)C(=O)N[C@@H](CCCNC(=N)N)C(=O)N[C@@H](Cc1ccc2ccccc2c1)C(=O)N[C@@H](Cc1c[nH]c2ccccc12)C(=O)N[C@H](C(=O)N[C@H](C(=O)N[C@H](C(=O)N[C@@H](CCCNC(=N)N)C(=O)N[C@H](C(=O)O)C(C)(C)C)[C@@H](C)O)C(C)(C)C)C(C)(C)S (Ac-C[dR]RR[2Nal]W[Pen][Tle]TR[Tle]-OH)	92%
CC(=O)N[C@@H](CS)C(=O)N[C@H](CCCNC(=N)N)C(=O)N[C@@H](CCCNC(=N)N)C(=O)N[C@@H](CCCNC(=N)N)C(=O)N[C@@H](Cc1ccc2ccccc2c1)C(=O)N[C@@H](Cc1csc2ccccc12)C(=O)N1CCC[C@H]1C(=O)N[C@H](C(=O)N[C@H](C(=O)N[C@@H](CCCNC(=N)N)C(=O)N[C@H](C(=O)O)C(C)(C)C)[C@@H](C)O)C(C)(C)S (Ac-C[dR]RR[2Nal][Bta]P[Pen]TR[Tle]-OH)	36%

Other lines, results leading:

Drug uptake	SMILES
23%	CC(=O)N[C@@H](CS)C(=O)N[C@H](CCCNC(=N)N)C(=O)N[C@H](CCCNC(=N)N)C(=O)N[C@@H](CCCNC(=N)N)C(=O)N[C@@H](Cc1ccc2ccccc2c1)C(=O)N[C@@H](Cc1c[nH]c2ccccc12)C(=O)N[C@@H](CCC(N)=O)C(=O)N[C@H](C(=O)N[C@H](C(=O)N[C@@H](CCCNC(=N)N)C(=O)N[C@H](C(=O)O)C(C)(C)C)[C@@H](C)O)C(C)(C)S (Ac-C[dR][dR]R[2Nal]WQ[Pen]TR[Tle]-OH)
28%	CC(=O)N[C@@H](CS)C(=O)N[C@H](CCCNC(=N)N)C(=O)N[C@@H](CCCNC(=N)N)C(=O)N[C@@H](CCCNC(=N)N)C(=O)N[C@@H](Cc1ccc2ccccc2c1)C(=O)N[C@@H](Cc1c[nH]c2ccccc12)C(=O)N[C@@H](CCC(N)=O)C(=O)N[C@H](C(=O)N[C@H](C(=O)N[C@@H](CCCNC(=N)N)C(=O)N[C@H](C(=O)O)C(C)(C)C)[C@@H](C)O)C(C)(C)S (Ac-C[dR]RR[2Nal]WQ[Pen]TR[Tle]-OH)
17%	CC(=O)N[C@@H](CS)C(=O)N[C@@H](CCCNC(=N)N)C(=O)N[C@H](CCCNC(=N)N)C(=O)N[C@@H](CCCNC(=N)N)C(=O)N[C@@H](Cc1ccc2ccccc2c1)C(=O)N[C@@H](Cc1c[nH]c2ccccc12)C(=O)N[C@@H](CCC(N)=O)C(=O)N[C@H](C(=O)N[C@H](C(=O)N[C@@H](CCCNC(=N)N)C(=O)N[C@H](C(=O)O)C(C)(C)C)[C@@H](C)O)C(C)(C)S (Ac-CR[dR]R[2Nal]WQ[Pen]TR[Tle]-OH)

Target: Golgi-associated PDZ and coiled-coil motif-containing protein (Homo sapiens, UniProt Q9HD26)
Assay: Binding affinity to C-terminal His6 tagged CAL PDZ domain (unknown origin) expressed in Escherichia coli BL21 incubated for 1 hr using FAM-22 probe by fluorescence polarization based competition assay

SMILES	IC50
CC(=O)N[C@@H](CS)C(=O)N[C@@H](CCCNC(=N)N)C(=O)N[C@@H](CCCNC(=N)N)C(=O)N[C@@H](CCCNC(=N)N)C(=O)N[C@@H](Cc1ccccc1)C(=O)N[C@@H](Cc1cccc2ccccc12)C(=O)N[C@@H](CCC(N)=O)C(=O)N[C@@H](CS)C(=O)N[C@H](C(=O)N[C@@H](CCCNC(=N)N)C(=O)N[C@H](C(=O)O)C(C)(C)C)[C@@H](C)O (Ac-CRRRF[1Nal]QCTR[Tle]-OH)	1800 nM
CC(=O)N[C@@H](CS)C(=O)N[C@@H](CCCNC(=N)N)C(=O)N[C@@H](CCCNC(=N)N)C(=O)N[C@@H](CCCNC(=N)N)C(=O)N[C@@H](Cc1cccc2ccccc12)C(=O)N[C@@H](Cc1c[nH]c2ccccc12)C(=O)N[C@@H](CCC(N)=O)C(=O)N[C@H](C(=O)N[C@H](C(=O)N[C@@H](CCCNC(=N)N)C(=O)N[C@H](C(=O)O)C(C)(C)C)[C@@H](C)O)C(C)(C)S (Ac-CRRR[1Nal]WQ[Pen]TR[Tle]-OH)	150 nM

Next, values leading:

IC50	SMILES
150 nM	CC(=O)N[C@@H](CS)C(=O)N[C@@H](CCCNC(=N)N)C(=O)N[C@@H](CCCNC(=N)N)C(=O)N[C@@H](CCCNC(=N)N)C(=O)N[C@@H](Cc1ccc2ccccc2c1)C(=O)N[C@@H](Cc1c[nH]c2ccccc12)C(=O)N[C@@H](CCC(N)=O)C(=O)N[C@H](C(=O)N[C@H](C(=O)N[C@@H](CCCNC(=N)N)C(=O)N[C@H](C(=O)O)C(C)(C)C)[C@@H](C)O)C(C)(C)S (Ac-CRRR[2Nal]WQ[Pen]TR[Tle]-OH)
170 nM	CC(=O)N[C@@H](CS)C(=O)N[C@H](CCCNC(=N)N)C(=O)N[C@@H](CCCNC(=N)N)C(=O)N[C@@H](CCCNC(=N)N)C(=O)N[C@@H](Cc1ccc2ccccc2c1)C(=O)N[C@@H](Cc1c[nH]c2ccccc12)C(=O)N[C@@H](CCC(N)=O)C(=O)N[C@H](C(=O)N[C@H](C(=O)N[C@@H](CCCNC(=N)N)C(=O)N[C@H](C(=O)O)C(C)(C)C)[C@@H](C)O)C(C)(C)S (Ac-C[dR]RR[2Nal]WQ[Pen]TR[Tle]-OH)
